Data from paper PMC2738612 (Biochemistry, 2009).

B1: E^321A: rCBD variant, single-point alanine substitution at E^321, module 2 (protein)
chain: APSPIIKFPGDVAPKTDKELAVQYLNTFYGCPKESCNLFVLKDTLKKMQKFFGLPQTGDLDQNTIETMRKPRCGNPDVANYNFFPRKPKWDKNQITYRIIGYTPDLDPETVDDAFARAFQVWSDVTPLRFSRIHDGEADIMINFGRWEHGDGYPFDGKDGLLAHAFAPGTGVGGDSHFDDDELWTLGEGQVVRVKYGNADGEYCKFPFLFNGKEYNSCTDTGRSDGFLWCSTTYNFEKDGKYGFCPHEALFTMGGNAEGQPCKFPFRFQGTSYDSCTTEGRTDGYRWCGTTADYDRDKKYGFCPETAMSTVGGNSEGAPCVFPFTFLGNKYESCTSAGRSDGKMWCATTANYDDDRKWGFCPDQGYSLFLVAAHEFGHAMGLEHSQDPGALMAPIYTYTKNFRLSQDDIKGIQELYGASPDIDLGTGPTPTLGPVTPEICKQDIVFDGIAQIRGEIFFFKDRFIWRTVTPRDKPMGPLLVATFWPELPEKIDAVYEAPQEEKAVFFAGNEYWIYSASTLERGYPKPLTSLGLPPDVQRVDAAFNWSKNKKTYIFAGDKFWRYNEVKKKMDPGFPKLIADAWNAIPDNLDAVVDLQGGGHSYFFKGAYYLKLENQSLKSVKFGSIKSDWLGC
modifications: biotinylated for the microwell assay; left off: His tag, end not stated, state not stated
B2: F^280A: rCBD variant, single-point alanine substitution at F^280, negative control (protein)
chain: APSPIIKFPGDVAPKTDKELAVQYLNTFYGCPKESCNLFVLKDTLKKMQKFFGLPQTGDLDQNTIETMRKPRCGNPDVANYNFFPRKPKWDKNQITYRIIGYTPDLDPETVDDAFARAFQVWSDVTPLRFSRIHDGEADIMINFGRWEHGDGYPFDGKDGLLAHAFAPGTGVGGDSHFDDDELWTLGEGQVVRVKYGNADGEYCKFPFLFNGKEYNSCTDTGRSDGFLWCSTTYNFEKDGKYGFCPHEALATMGGNAEGQPCKFPFRFQGTSYDSCTTEGRTDGYRWCGTTEDYDRDKKYGFCPETAMSTVGGNSEGAPCVFPFTFLGNKYESCTSAGRSDGKMWCATTANYDDDRKWGFCPDQGYSLFLVAAHEFGHAMGLEHSQDPGALMAPIYTYTKNFRLSQDDIKGIQELYGASPDIDLGTGPTPTLGPVTPEICKQDIVFDGIAQIRGEIFFFKDRFIWRTVTPRDKPMGPLLVATFWPELPEKIDAVYEAPQEEKAVFFAGNEYWIYSASTLERGYPKPLTSLGLPPDVQRVDAAFNWSKNKKTYIFAGDKFWRYNEVKKKMDPGFPKLIADAWNAIPDNLDAVVDLQGGGHSYFFKGAYYLKLENQSLKSVKFGSIKSDWLGC
modifications: biotinylated for the microwell assay; left off: His tag, end not stated, state not stated
B3: E^361A: rCBD variant, single-point alanine substitution at E^361, negative control (protein)
chain: APSPIIKFPGDVAPKTDKELAVQYLNTFYGCPKESCNLFVLKDTLKKMQKFFGLPQTGDLDQNTIETMRKPRCGNPDVANYNFFPRKPKWDKNQITYRIIGYTPDLDPETVDDAFARAFQVWSDVTPLRFSRIHDGEADIMINFGRWEHGDGYPFDGKDGLLAHAFAPGTGVGGDSHFDDDELWTLGEGQVVRVKYGNADGEYCKFPFLFNGKEYNSCTDTGRSDGFLWCSTTYNFEKDGKYGFCPHEALFTMGGNAEGQPCKFPFRFQGTSYDSCTTEGRTDGYRWCGTTEDYDRDKKYGFCPETAMSTVGGNSEGAPCVFPFTFLGNKYASCTSAGRSDGKMWCATTANYDDDRKWGFCPDQGYSLFLVAAHEFGHAMGLEHSQDPGALMAPIYTYTKNFRLSQDDIKGIQELYGASPDIDLGTGPTPTLGPVTPEICKQDIVFDGIAQIRGEIFFFKDRFIWRTVTPRDKPMGPLLVATFWPELPEKIDAVYEAPQEEKAVFFAGNEYWIYSASTLERGYPKPLTSLGLPPDVQRVDAAFNWSKNKKTYIFAGDKFWRYNEVKKKMDPGFPKLIADAWNAIPDNLDAVVDLQGGGHSYFFKGAYYLKLENQSLKSVKFGSIKSDWLGC
modifications: biotinylated for the microwell assay; left off: His tag, end not stated, state not stated
B4: Y^302A: rCBD variant, single-point alanine substitution at Y^302, module 2 (protein)
chain: APSPIIKFPGDVAPKTDKELAVQYLNTFYGCPKESCNLFVLKDTLKKMQKFFGLPQTGDLDQNTIETMRKPRCGNPDVANYNFFPRKPKWDKNQITYRIIGYTPDLDPETVDDAFARAFQVWSDVTPLRFSRIHDGEADIMINFGRWEHGDGYPFDGKDGLLAHAFAPGTGVGGDSHFDDDELWTLGEGQVVRVKYGNADGEYCKFPFLFNGKEYNSCTDTGRSDGFLWCSTTYNFEKDGKYGFCPHEALFTMGGNAEGQPCKFPFRFQGTSADSCTTEGRTDGYRWCGTTEDYDRDKKYGFCPETAMSTVGGNSEGAPCVFPFTFLGNKYESCTSAGRSDGKMWCATTANYDDDRKWGFCPDQGYSLFLVAAHEFGHAMGLEHSQDPGALMAPIYTYTKNFRLSQDDIKGIQELYGASPDIDLGTGPTPTLGPVTPEICKQDIVFDGIAQIRGEIFFFKDRFIWRTVTPRDKPMGPLLVATFWPELPEKIDAVYEAPQEEKAVFFAGNEYWIYSASTLERGYPKPLTSLGLPPDVQRVDAAFNWSKNKKTYIFAGDKFWRYNEVKKKMDPGFPKLIADAWNAIPDNLDAVVDLQGGGHSYFFKGAYYLKLENQSLKSVKFGSIKSDWLGC
modifications: biotinylated for the microwell assay; left off: His tag, end not stated, state not stated
B5: Y^323A: rCBD variant, single-point alanine substitution at Y^323, module 2 (protein)
chain: APSPIIKFPGDVAPKTDKELAVQYLNTFYGCPKESCNLFVLKDTLKKMQKFFGLPQTGDLDQNTIETMRKPRCGNPDVANYNFFPRKPKWDKNQITYRIIGYTPDLDPETVDDAFARAFQVWSDVTPLRFSRIHDGEADIMINFGRWEHGDGYPFDGKDGLLAHAFAPGTGVGGDSHFDDDELWTLGEGQVVRVKYGNADGEYCKFPFLFNGKEYNSCTDTGRSDGFLWCSTTYNFEKDGKYGFCPHEALFTMGGNAEGQPCKFPFRFQGTSYDSCTTEGRTDGYRWCGTTEDADRDKKYGFCPETAMSTVGGNSEGAPCVFPFTFLGNKYESCTSAGRSDGKMWCATTANYDDDRKWGFCPDQGYSLFLVAAHEFGHAMGLEHSQDPGALMAPIYTYTKNFRLSQDDIKGIQELYGASPDIDLGTGPTPTLGPVTPEICKQDIVFDGIAQIRGEIFFFKDRFIWRTVTPRDKPMGPLLVATFWPELPEKIDAVYEAPQEEKAVFFAGNEYWIYSASTLERGYPKPLTSLGLPPDVQRVDAAFNWSKNKKTYIFAGDKFWRYNEVKKKMDPGFPKLIADAWNAIPDNLDAVVDLQGGGHSYFFKGAYYLKLENQSLKSVKFGSIKSDWLGC
modifications: biotinylated for the microwell assay; left off: His tag, end not stated, state not stated
B6: F^297A: rCBD variant, single-point alanine substitution at F^297, module 2 (protein)
chain: APSPIIKFPGDVAPKTDKELAVQYLNTFYGCPKESCNLFVLKDTLKKMQKFFGLPQTGDLDQNTIETMRKPRCGNPDVANYNFFPRKPKWDKNQITYRIIGYTPDLDPETVDDAFARAFQVWSDVTPLRFSRIHDGEADIMINFGRWEHGDGYPFDGKDGLLAHAFAPGTGVGGDSHFDDDELWTLGEGQVVRVKYGNADGEYCKFPFLFNGKEYNSCTDTGRSDGFLWCSTTYNFEKDGKYGFCPHEALFTMGGNAEGQPCKFPFRAQGTSYDSCTTEGRTDGYRWCGTTEDYDRDKKYGFCPETAMSTVGGNSEGAPCVFPFTFLGNKYESCTSAGRSDGKMWCATTANYDDDRKWGFCPDQGYSLFLVAAHEFGHAMGLEHSQDPGALMAPIYTYTKNFRLSQDDIKGIQELYGASPDIDLGTGPTPTLGPVTPEICKQDIVFDGIAQIRGEIFFFKDRFIWRTVTPRDKPMGPLLVATFWPELPEKIDAVYEAPQEEKAVFFAGNEYWIYSASTLERGYPKPLTSLGLPPDVQRVDAAFNWSKNKKTYIFAGDKFWRYNEVKKKMDPGFPKLIADAWNAIPDNLDAVVDLQGGGHSYFFKGAYYLKLENQSLKSVKFGSIKSDWLGC
modifications: biotinylated for the microwell assay; left off: His tag, end not stated, state not stated

Key:
[1] = system: gelatin (denatured type I collagen); experiment: Surface plasmon resonance binding to immobilized gelatin; design: species or system rat; conditions: 1 µM analyte, Biacore buffer pH 7.4; compared to WT CBD
native type I collagen = experiment: Surface plasmon resonance binding to immobilized native type I collagen; design: species or system rat; conditions: 1 µM analyte, Biacore buffer pH 7.4; compared to WT CBD
Procedure, shortened: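 Native non-pepsin-treated acid-soluble rat tail type I collagen in 10 mM sodium acetate, pH 4.5, was amine-coupled to EDC/NHS-activated CM5 chips at ~3000 RU, then ethanolamine-blocked; an uncoated flow cell served as control. Analytes at 1 µM in 10 mM HEPES, 150 mM NaCl, 0.005% P20, pH 7.4, flowed at 5 µl/min for 6 min. RU were averaged over 5 s before injection end. Chips were regenerated with 6 M guanidine-HCl, with WT CBD run at the start and end of each series.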

Row | Molecule | binding to gelatin / denatured type I collagen (SPR, RU) [1] | binding to native type I collagen (SPR, RU) (native type I collagen)
1 | B1 | no reduction in collagen-binding | no reduction in collagen-binding
2 | B2 | no reduction in collagen-binding | no reduction in collagen-binding
3 | B3 | no reduction in collagen-binding | no reduction in collagen-binding
4 | B4 | strong reduction in binding | strong reduction in binding
5 | B5 | strong reduction in binding | strong reduction in binding
6 | B6 | strong reduction in binding | strong reduction in binding
